Test results: ChEMBL document CHEMBL4414579, “Natural Hydroxamate-Containing Siderophore Acremonpeptides A-D and an Aluminum Complex of Acremonpeptide D from the Marine-Derived Acremonium persicinum SCSIO 115” (J Nat Prod, 2019)
The source made the active and inactive calls. The rule behind the calls is not given here. Square brackets hold non-standard residues; d marks the D form. Peptide text beside a SMILES is read from it. Orn(N5-OH,N5-Ac) = CC(=O)N(O)CCC[C@H](N)C(=O)O

Columns and labels:
Type in all cases: functional, organism-based
Klebsiella pneumoniae = assay: Antibacterial activity against Klebsiella pneumoniae ATCC 13883 up to 100 ug/ml by CLSI based method
Human alphaherpesvirus 1 [1] = assay: Antiviral activity against HSV-1 infected in African green monkey Vero cells assessed as inhibition of GFP expression after 72 hrs by GFP-based fluorescence microscopic analysis; conditions: Human alphaherpesvirus 1, Vero
In short: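 Vero cells were infected at MOI 1.0 with recombinant HSV-1 carrying a GFP reporter. Cells were treated with compounds at 10 μM final or an equal amount of DMSO, with ganciclovir as positive control, and GFP was monitored by fluorescence microscopy. For EC50, infected cells were treated at several concentrations in triplicate, and viral load was measured by TCID50 at 72 h postinfection.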

Bacillus thuringiensis [2] = assay: Antibacterial activity against Bacillus thuringiensis W102 up to 100 ug/ml by CLSI based method
Bacillus thuringiensis [3] = assay: Antibacterial activity against Bacillus thuringiensis BT01 up to 100 ug/ml by CLSI based method
Staphylococcus aureus [4] = assay: Antibacterial activity against Staphylococcus aureus ATCC 29213 up to 100 ug/ml by CLSI based method
Escherichia coli [5] = assay: Antibacterial activity against Escherichia coli ATCC 25922 up to 100 ug/ml by CLSI based method
Candida albicans [6] = assay: Antifungal activity against Candida albicans CMCC(F) 98001
In short: (§1)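 Tested against the yeast by a previously reported antimicrobial method, at concentrations up to 100 μg/mL.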

Enterococcus faecalis = assay: Antibacterial activity against Enterococcus faecalis ATCC 29212 up to 100 ug/ml by CLSI based method
Acinetobacter baumannii = assay: Antibacterial activity against Acinetobacter baumannii ATCC 19606 up to 100 ug/ml by CLSI based method; conditions: ATCC 19606 = CIP 70.34 = JCM 6841
Human alphaherpesvirus 1 [7] = assay: Inhibition of UL42 gene transcription in HSV-1 infected in African green monkey Vero cells at 10 uM by qRT-PCR analysis
In short: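 Vero cells were infected with GFP-reporter HSV-1 at MOI 1.0, then exposed to compounds at 10 μM final or DMSO. Viral gene transcription was quantified by qRT-PCR, with ganciclovir as positive control and NTC as negative control.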

Escherichia coli [8] = assay: Antibacterial activity against drug-resistant Escherichia coli E11 up to 100 ug/ml by CLSI based method
In short: (§2)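 Both strains were clinical isolates. They were screened within a panel of nine bacteria and two Candida albicans strains, at concentrations up to 100 μg/mL, by a previously reported method.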

Staphylococcus aureus [9] = assay: Antibacterial activity against methicillin resistant Staphylococcus aureus shhs-A1 up to 100 ug/ml by CLSI based method; in short: as §2
Candida albicans [10] = assay: Antifungal activity against Candida albicans ATCC 96901; in short: as §1

Compound	Activity (Klebsiella pneumoniae)	EC50 (Human alphaherpesvirus 1 [1])	Activity (Bacillus thuringiensis [2])	Activity (Bacillus thuringiensis [3])	Activity (Staphylococcus aureus [4])	Activity (Escherichia coli [5])	Activity (Candida albicans [6])	Activity (Enterococcus faecalis)	Activity (Acinetobacter baumannii)	inhibition (Human alphaherpesvirus 1 [7])	Activity (Escherichia coli [8])	Activity (Staphylococcus aureus [9])	Activity (Candida albicans [10])
CC(=O)N(O)CCC[C@@H]1NC(=O)[C@H](CCCN(O)C(C)=O)NC(=O)[C@H](CCCN(O)C(C)=O)NC(=O)[C@H](Cc2ccccc2)NC(=O)[C@H](CC(C)C)NC(=O)[C@H](C)NC1=O (cyclo(ALF[Orn(N5-OH,N5-Ac)][Orn(N5-OH,N5-Ac)][Orn(N5-OH,N5-Ac)]))	inactive	8.7 µM	inactive	inactive	inactive	inactive	inactive	inactive	inactive	Active	inactive	inactive	inactive
CC(=O)N(O)CCC[C@@H]1NC(=O)[C@H](CCCN(O)C(C)=O)NC(=O)[C@H](Cc2ccccc2)NC(=O)[C@H](CC(C)C)NC(=O)[C@H](Cc2ccccc2)NC(=O)[C@H](CCCN(O)C(C)=O)NC1=O (cyclo(FLF[Orn(N5-OH,N5-Ac)][Orn(N5-OH,N5-Ac)][Orn(N5-OH,N5-Ac)]))	inactive	27 µM	inactive	inactive	inactive	inactive	inactive	inactive	inactive	–	inactive	inactive	inactive
CC(=O)N(O)CCC[C@@H]1NC(=O)[C@H](CCCN(O)C(C)=O)NC(=O)[C@H](CCCN(O)C(C)=O)NC(=O)[C@H](Cc2ccccc2)NC(=O)[C@H](CC(C)C)NC(=O)[C@H](CO)NC1=O (cyclo(F[Orn(N5-OH,N5-Ac)][Orn(N5-OH,N5-Ac)][Orn(N5-OH,N5-Ac)]SL))	inactive	16 µM	inactive	inactive	inactive	inactive	inactive	inactive	inactive	Active	inactive	inactive	inactive
CC(=O)N(O)CCC[C@@H]1NC(=O)[C@H](CCCN(O)C(C)=O)NC(=O)[C@H](Cc2ccccc2)NC(=O)[C@H](CC(C)C)NC(=O)[C@H](Cc2c[nH]c3ccccc23)NC(=O)[C@H](CCCN(O)C(C)=O)NC1=O (cyclo(F[Orn(N5-OH,N5-Ac)][Orn(N5-OH,N5-Ac)][Orn(N5-OH,N5-Ac)]WL))	inactive	24 µM	inactive	inactive	inactive	inactive	inactive	inactive	inactive	–	inactive	inactive	inactive
Nc1nc2c(ncn2COC(CO)CO)c(=O)[nH]1 [GANCICLOVIR]	–	0.025 µM	–	–	–	–	–	–	–	Active	–	–	–
